Experimental data collected from several papers.
Protocols differ between the studies behind these lines.
Target: Homeodomain-interacting protein kinase 4 (HIPK4, Homo sapiens, UniProt Q8NE63)
Sequence (Q8NE63 1-616, as in one of the studies): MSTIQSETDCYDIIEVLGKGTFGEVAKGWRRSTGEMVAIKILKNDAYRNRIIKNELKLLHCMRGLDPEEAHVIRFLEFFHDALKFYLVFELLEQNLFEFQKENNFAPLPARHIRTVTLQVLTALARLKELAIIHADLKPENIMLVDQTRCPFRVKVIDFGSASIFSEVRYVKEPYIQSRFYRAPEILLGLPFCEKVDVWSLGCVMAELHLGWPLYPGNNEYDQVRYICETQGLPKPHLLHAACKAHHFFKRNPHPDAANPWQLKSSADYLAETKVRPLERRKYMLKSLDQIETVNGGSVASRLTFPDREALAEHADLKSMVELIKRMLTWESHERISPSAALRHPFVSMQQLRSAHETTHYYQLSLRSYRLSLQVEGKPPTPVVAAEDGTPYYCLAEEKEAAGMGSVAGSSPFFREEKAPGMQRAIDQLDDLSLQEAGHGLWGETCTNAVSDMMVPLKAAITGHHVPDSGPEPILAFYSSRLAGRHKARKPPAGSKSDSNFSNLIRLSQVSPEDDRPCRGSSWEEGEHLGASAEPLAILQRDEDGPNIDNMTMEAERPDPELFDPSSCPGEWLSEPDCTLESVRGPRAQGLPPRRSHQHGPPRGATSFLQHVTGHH

C[C@H]1CC[C@H](n2c3cnccc3c3cnc(Nc4ccc5c(n4)CCN(C(=O)CO)C5)nc32)CC1  remaining binding (binding, competition with immobilised ligand; 1 µM): 56%
CC#CC(=O)N1CCC[C@H]1c1nc(-c2ccc(C(=O)Nc3ccccn3)cc2)c2c(N)nccn12  inhibition (enzyme activity, inhibitor; 1 µM): 0%
C1=C/COCc2cc(ccc2OCCN2CCCC2)Nc2nccc(n2)-c2cccc(c2)COC/1  remaining binding (binding; 0.1 µM): 2.3%
CN1CCN(C(=O)c2ccc(NC(=O)Nc3ccc(N(C)c4ccnc(Nc5ccc(CS(C)(=O)=O)cc5)n4)cc3)cc2)CC1  remaining binding (binding, competition with immobilised ligand; 1 µM): 74%
CO[C@@H]1[C@H](N(C)C(=O)c2ccccc2)C[C@H]2O[C@]1(C)n1c3ccccc3c3c4c(c5c6ccccc6n2c5c31)C(=O)NC4  inhibition (enzyme activity, inhibitor; 1 µM): 23%
C#Cc1cc(-c2cc(Nc3nc(N[C@@H](C)c4ccc(F)cn4)ncc3Cl)n[nH]2)ccc1C=O  inhibition (enzyme activity, inhibitor; 0.2 µM): 4.92%
CCCCC(=O)Nc1ccc(-c2ccc3ncn(CCC)c(=O)c3c2)cn1  remaining binding (binding, competition with immobilised ligand; 0.5 µM): 66%
CC(C)S(=O)(=O)c1ccc2nccc(Nc3ccc4sc(C5CCCC5)nc4c3)c2c1  activity vs control (enzyme activity, inhibitor; 1 µM): 98%
